Experimental data reported in ChEMBL document CHEMBL1124414, “2(1H)-quinolinones with cardiac stimulant activity. 2. Synthesis and biological activities of 6-(N-linked, five-membered heteroaryl) derivatives” (1989).

Tests used:
Canis familiaris [1] = test: Compound was examined for effects on cardiac contractility after oral administration of 0.5 mg/Kg to conscious dogs for 1 hr; assay type: functional, Canis lupus familiaris, Heart
Procedure, shortened: (§1)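 Conscious dogs dosed orally by gavage with a solution of test substance. QA interval recorded every 0.16 h from 0.5 h predose to up to 4 h postdose. Each time-point value is the mean of six consecutive sets, each set the mean over an 8-s period. Result is the change from mean predose control QA interval, read at 1 h and 3 h. Saline-dosed controls n = 8.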

Canis familiaris [2] = test: Relative inotropic potency compared with 4-[4-[2-(1,1-dioxo-2-isothiazolidinyl)ethyl]-1-piperidinyl]-6,7-dimethoxyquinazoline at 50 ug/kg after administration at 25 ug/kg intravenously to anesthetized dogs; assay type: functional, Canis lupus familiaris
Procedure, shortened: (§2)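 Anesthetized dogs instrumented for dP/dt max from left ventricular pressure by carotid catheter. Drug given iv in 0.9% saline. The standard quinazoline inotrope (50 μg/kg iv) was tested in the same dog. Relative potency = (% increase in dP/dt max to drug ÷ % increase to standard) × (standard dose ÷ drug dose).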

Canis familiaris [3] = test: Compound was examined for effects on cardiac contractility to decrease in QA interval after oral administration of 0.5 mg/Kg to conscious dogs for 3h; assay type: functional, Canis lupus familiaris, Heart; procedure, shortened: as §1
Canis familiaris [4] = test: Compound was tested for cardiotonic activity after intravenous administration of 25 ug/Kg to anesthetized dogs; assay type: functional, Canis lupus familiaris
Procedure, shortened: (§3)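 Anesthetized dogs with left ventricular pressure recorded by Millar catheter via the carotid artery. The signal is differentiated to give dP/dt max as the contractility index. Equilibration 0.75 h after surgery. Drug given iv in 0.9% saline 0.5 h after a standard inotrope (50 μg/kg). Doses repeated once control levels returned, at least 0.5 h apart. Result is % increase in dP/dt max after a single dose.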

Canis familiaris [5] = test: Compound was examined for effects on cardiac contractility to decrease in QA interval after oral administration of 0.125 mg/Kg to conscious dogs for 3h; assay type: functional, Canis lupus familiaris, Heart; procedure, shortened: as §1
Canis familiaris [6] = test: Compound was tested for cardiotonic activity after intravenous administration of 12.5 ug/Kg to anesthetized dogs; assay type: functional, Canis lupus familiaris; procedure, shortened: as §3
Canis familiaris [7] = test: Compound was examined for effects on cardiac contractility after oral administration of 0.125 mg/Kg to conscious dogs for 1 hr; assay type: functional, Canis lupus familiaris, Heart; procedure, shortened: as §1
Canis familiaris [8] = test: Relative inotropic potency compared with 4-[4-[2-(1,1-dioxo-2-isothiazolidinyl)ethyl]-1-piperidinyl]-6,7-dimethoxyquinazoline at 50 ug/kg after administration at 12.5 ug/kg intravenously to anesthetized dogs; assay type: functional, Canis lupus familiaris; procedure, shortened: as §2
Canis familiaris [9] = test: Compound was examined for effects on cardiac contractility to decrease in QA interval after oral administration of 0.25 mg/Kg to conscious dogs for 3h; assay type: functional, Canis lupus familiaris, Heart; procedure, shortened: as §1
Canis familiaris [10] = test: Compound was examined for effects on cardiac contractility after oral administration of 0.25 mg/Kg to conscious dogs for 1 hr; assay type: functional, Canis lupus familiaris, Heart; procedure, shortened: as §1
Canis familiaris [11] = test: Compound was tested for cardiotonic activity after intravenous administration of 10 ug/Kg to anesthetized dogs; assay type: functional, Canis lupus familiaris; procedure, shortened: as §3
Canis familiaris [12] = test: Relative inotropic potency compared with 4-[4-[2-(1,1-dioxo-2-isothiazolidinyl)ethyl]-1-piperidinyl]-6,7-dimethoxyquinazoline at 50 ug/kg after administration at 10 ug/kg intravenously to anesthetized dogs; assay type: functional, Canis lupus familiaris; procedure, shortened: as §2
Canis familiaris [13] = test: Compound was examined for effects on cardiac contractility to decrease in QA interval after oral administration of 0.0625 mg/Kg to conscious dogs for 3h; assay type: functional, Canis lupus familiaris, Heart; procedure, shortened: as §1
Canis familiaris [14] = test: Compound was examined for effects on cardiac contractility after oral administration of 0.0625 mg/Kg to conscious dogs for 1 hr; assay type: functional, Canis lupus familiaris, Heart; procedure, shortened: as §1
Canis familiaris [15] = test: Relative inotropic potency compared with 4-[4-[2-(1,1-dioxo-2-isothiazolidinyl)ethyl]-1-piperidinyl]-6,7-dimethoxyquinazoline at 50 ug/kg after administration at 6.5 ug/kg intravenously to anesthetized dogs; assay type: functional, Canis lupus familiaris; conditions: in the assay text read “6.25 ug/kg” for “6.5 ug/kg”; procedure, shortened: as §2
Canis familiaris [16] = test: Compound was tested for cardiotonic activity after intravenous administration of 6.25 ug/Kg to anesthetized dogs; assay type: functional, Canis lupus familiaris; procedure, shortened: as §3
Canis familiaris [17] = test: Relative inotropic potency compared with 4-[4-[2-(1,1-dioxo-2-isothiazolidinyl)ethyl]-1-piperidinyl]-6,7-dimethoxyquinazoline at 50 ug/kg after administration at 250 ug/kg intravenously to anesthetized dogs; assay type: functional, Canis lupus familiaris; procedure, shortened: as §2
Canis familiaris [18] = test: Compound was tested for cardiotonic activity after intravenous administration of 250 ug/Kg to anesthetized dogs; assay type: functional, Canis lupus familiaris; procedure, shortened: as §3
Canis familiaris [19] = test: Relative inotropic potency compared with 4-[4-[2-(1,1-dioxo-2-isothiazolidinyl)ethyl]-1-piperidinyl]-6,7-dimethoxyquinazoline at 50 ug/kg after administration at 50 ug/kg intravenously to anesthetized dogs; assay type: functional, Canis lupus familiaris; procedure, shortened: as §2
Canis familiaris [20] = test: Compound was examined for effects on cardiac contractility to decrease in QA interval after oral administration of 1 mg/Kg to conscious dogs for 3h; assay type: functional, Canis lupus familiaris, Heart; procedure, shortened: as §1
Canis familiaris [21] = test: Compound was tested for cardiotonic activity after intravenous administration of 50 ug/Kg to anesthetized dogs; assay type: functional, Canis lupus familiaris; procedure, shortened: as §3
Canis familiaris [22] = test: Compound was examined for effects on cardiac contractility after oral administration of 1 mg/Kg to conscious dogs for 1 hr; assay type: functional, Canis lupus familiaris, Heart; procedure, shortened: as §1
Canis familiaris [23] = test: Relative inotropic potency compared with 4-[4-[2-(1,1-dioxo-2-isothiazolidinyl)ethyl]-1-piperidinyl]-6,7-dimethoxyquinazoline at 50 ug/kg after administration of 50 ug/kg intravenously to anesthetized dogs; assay type: functional, Canis lupus familiaris; procedure, shortened: as §2
Canis familiaris [24] = test: Relative inotropic potency compared with 4-[4-[2-(1,1-dioxo-2-isothiazolidinyl)ethyl]-1-piperidinyl]-6,7-dimethoxyquinazoline at 50 ug/kg after iv administration of 25 ug/kg to anesthetized dogs; assay type: functional, Canis lupus familiaris; procedure, shortened: as §2

In the case of `Cc1cc(-n2cncn2)cc2ccc(O)nc12`, the “Decrease in QA interval” value (Canis familiaris [1]) was 21 ms, the Relative inotropic potency (Canis familiaris [2]) was 3.6 and the “Decrease in QA interval” value (Canis familiaris [3]) was 21 ms. The “Increase in dP/dt max” value (Canis familiaris [4]) was 67%.

`Cc1cc(-n2ccnc2C)cc2ccc(O)nc12` was tested, and the “Decrease in QA interval” value (Canis familiaris [5]) was 13 ms, the “Increase in dP/dt max” value (Canis familiaris [6]) was 50% and the “Decrease in QA interval” value (Canis familiaris [7]) was 14 ms. For the same molecule, the Relative inotropic potency (Canis familiaris [8]) was 5.5.

For `Cc1cc(-n2cnnn2)cc2ccc(O)nc12`, the “Decrease in QA interval” value (Canis familiaris [9]) was 16 ms, the Relative inotropic potency (Canis familiaris [2]) was 3.4 and the “Decrease in QA interval” value (Canis familiaris [10]) was 15 ms. For the same molecule, the “Increase in dP/dt max” value (Canis familiaris [4]) was 117%.

With `Cc1cn(-c2cc(C)c3nc(O)cc(C)c3c2)c(C)n1` the “Increase in dP/dt max” value (Canis familiaris [11]) was 10% and the Relative inotropic potency (Canis familiaris [12]) was 1.2.

In the case of `Cc1cc(-n2cnc(C(F)(F)F)c2)cc2ccc(O)nc12`, the “Decrease in QA interval” value (Canis familiaris [5]) was 5 ms, the “Increase in dP/dt max” value (Canis familiaris [6]) was 82% and the “Decrease in QA interval” value (Canis familiaris [7]) was 11 ms. The Relative inotropic potency (Canis familiaris [8]) was 4.5.

`Cc1cn(-c2cc(C)c3nc(O)ccc3c2)cn1` was tested, and the “Decrease in QA interval” value (Canis familiaris [13]) was 7 ms, the “Decrease in QA interval” value (Canis familiaris [14]) was 12 ms and the Relative inotropic potency (Canis familiaris [15]) was 16.3. The “Increase in dP/dt max” value (Canis familiaris [16]) was 59%.

For `Cc1cn(-c2ccc3nc(O)ccc3c2)c(C)n1`, the Relative inotropic potency (Canis familiaris [17]) was 0.2 and the “Increase in dP/dt max” value (Canis familiaris [18]) was 29%.

For `Cc1cn(-c2cc(C)c3c(c2)CCC(=O)N3)c(C)n1`, the Relative inotropic potency (Canis familiaris [19]) was 0.9, the “Decrease in QA interval” value (Canis familiaris [20]) was 13 ms and the “Increase in dP/dt max” value (Canis familiaris [21]) was 52%. The “Decrease in QA interval” value (Canis familiaris [22]) was 12 ms.

With `Cc1cn(-c2cc(C(F)(F)F)c3nc(O)ccc3c2)c(C)n1` the Relative inotropic potency (Canis familiaris [17]) was 0.2 and the “Increase in dP/dt max” value (Canis familiaris [18]) was 22%.

`Cc1cc(-n2cccn2)cc2ccc(O)nc12` was tested, and the “Increase in dP/dt max” value (Canis familiaris [21]) was 79% and the Relative inotropic potency (Canis familiaris [23]) was 1.7.

In the case of `Cc1cc(-n2ncnn2)cc2ccc(O)nc12`, the Relative inotropic potency (Canis familiaris [19]) was 1.1 and the “Increase in dP/dt max” value (Canis familiaris [21]) was 24%.

In the case of `Cc1cc(-n2cncc2C)cc2ccc(O)nc12`, the “Decrease in QA interval” value (Canis familiaris [5]) was 11 ms, the “Increase in dP/dt max” value (Canis familiaris [6]) was 55% and the “Decrease in QA interval” value (Canis familiaris [7]) was 14 ms. For the same molecule, the Relative inotropic potency (Canis familiaris [8]) was 4.9.

In the case of `Cc1cc(-n2cnnc2)cc2ccc(O)nc12`, the “Decrease in QA interval” value (Canis familiaris [9]) was 17 ms, the “Increase in dP/dt max” value (Canis familiaris [21]) was 68% and the Relative inotropic potency (Canis familiaris [2]; in the assay text read “administration at 50 ug/kg” for “administration at 25 ug/kg”) was 2.3. The “Decrease in QA interval” value (Canis familiaris [10]) was 15 ms.

With `Cc1cn(-c2cc(C)c3c(c2)C(C)CC(=O)N3)c(C)n1` (stereo unspecified) the “Increase in dP/dt max” value (Canis familiaris [11]) was 20% and the Relative inotropic potency (Canis familiaris [12]) was 1.9.

For `Cc1cc(-n2ccnc2)cc2ccc(O)nc12`, the Relative inotropic potency (Canis familiaris [24]) was 4.5, the “Decrease in QA interval” value (Canis familiaris [9]) was 15 ms and the “Decrease in QA interval” value (Canis familiaris [10]) was 20 ms. The “Increase in dP/dt max” value (Canis familiaris [4]) was 139%.

`Cc1[nH]c(=O)c(C#N)cc1-c1ccncc1` [MILRINONE] was tested, and the “Decrease in QA interval” value (Canis familiaris [9]) was 7 ms, the Relative inotropic potency (Canis familiaris [2]) was 1.6 and the “Decrease in QA interval” value (Canis familiaris [10]) was 13 ms. The “Increase in dP/dt max” value (Canis familiaris [4]) was 46%.

In the case of `Cc1cn(-c2cc(C)c3[nH]c(=O)ccc3c2)c(C)n1` [NANTERINONE], the “Decrease in QA interval” value (Canis familiaris [9]) was 17 ms, the “Increase in dP/dt max” value (Canis familiaris [6]) was 40% and the Relative inotropic potency (Canis familiaris [8]) was 7.6. The “Decrease in QA interval” value (Canis familiaris [10]) was 16 ms.
